The source made the active and inactive calls. The calls are words filed in the database; no cut-off is given here.
How the values were obtained:
[1] = system: DU-145; assay: Cell cycle arrest in human DU145 cells assessed as accumulation of cells at S phase at 100 uM after 24 hrs using propidium iodide stain by flow cytometry; assay type: functional
Method in brief: (§1)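 DU145 cells treated with 1, 5, 10 or 100 µM for 24 or 72 h; vehicle 1% DMSO in water. Adherent and floating cells pooled, fixed in PBS-MeOH (1:2) at 4 °C for at least 18 h, then stained 30 min at room temperature in the dark with propidium iodide 50 µg/mL plus RNase A 50 µg/mL. Flow cytometry, excitation 488 nm, emission above 580 nm, doublets gated out. Sub-G1 region taken as DNA damage; at least three runs.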

[2] = system: DU-145; assay: Cell cycle arrest in human DU145 cells assessed as accumulation of cells at G2/M phase at 100 uM after 24 hrs using propidium iodide stain by flow cytometry; assay type: functional; method in brief: as §1
[3] = system: DU-145; assay: Cytotoxicity against human DU145 cells at 100 uM after 72 hrs by Trypan blue dye exclusion test; assay type: functional, cell-based
Method in brief: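 DU145 cells (1 × 10^5 per 60 mm dish) treated the following day with 1–100 µM for 24, 48 and 72 h. Cells harvested, washed twice with PBS and stained with trypan blue; unstained viable cells counted by microscope with a hemocytometer. Mean ± SE.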

[4] = system: DU-145; assay: Cell cycle arrest in human DU145 cells assessed as accumulation of cells at S phase at 1 uM after 24 hrs using propidium iodide stain by flow cytometry; assay type: functional; method in brief: as §1
[5] = system: DU-145; assay: Cell cycle arrest in human DU145 cells assessed as accumulation of cells at sub-G1 phase after 24 hrs using propidium iodide stain by flow cytometry; assay type: functional, cell-based; method in brief: as §1
[6] = system: DU-145; assay: Cell cycle arrest in human DU145 cells assessed as accumulation of cells at G1 phase at 5 uM after 72 hrs using propidium iodide stain by flow cytometry; assay type: functional; method in brief: as §1
[7] = system: LNCaP; assay: Cytotoxicity against human LNCAP cells after 72 hrs by XTT assay; assay type: functional, cell-based; conditions: 24 h, in the assay text read “after 24 hrs” for “after 72 hrs”
Method in brief: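 Prostate cancer cells in RPMI-1640 with 10% FBS, 37 °C, 5% CO2, grown to 70–80% confluence and treated at 0.1–100 µM for 24, 48 and 72 h. XTT labeling for 4 h at 37 °C, absorbance 450 nm (reference 650 nm) against control wells. IC50 derived from the mean of eight wells; taxol and cisplatin served as positive controls.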

[8] = system: DU-145; assay: Cell cycle arrest in human DU145 cells assessed as accumulation of cells at G1 phase at 1 uM after 24 hrs using propidium iodide stain by flow cytometry; assay type: functional; method in brief: as §1
[9] = system: DU-145; assay: Cell cycle arrest in human DU145 cells assessed as accumulation of cells at G2/M phase at 1 uM after 72 hrs using propidium iodide stain by flow cytometry; assay type: functional; method in brief: as §1
[10] = system: DU-145; assay: Induction of apoptosis in human DU145 cells assessed as PARP activation at 100 uM by ELISA; assay type: functional, cell-based
[11] = system: DU-145; assay: Cell cycle arrest in human DU145 cells assessed as accumulation of cells at G2/M phase at 1 uM after 24 hrs using propidium iodide stain by flow cytometry; assay type: functional; method in brief: as §1
[12] = system: DU-145; assay: Induction of apoptosis in human DU145 cells assessed as caspase9 activation after 24 hrs by ELISA; assay type: functional, cell-based; conditions: TDE = time-dependent effect
Method in brief: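 DU145 cells treated with 10 µM for 1, 3, 6, 12 and 24 h and lysed. Lysate (60 µg) incubated with Ac-DEVD-pNA or Ac-LEHD-pNA in PIPES buffer pH 7.2 at 37 °C for 1 h in the dark. pNA release read at 405 nm and expressed as percent change against untreated control.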

[13] = system: DU-145; assay: Cell cycle arrest in human DU145 cells assessed as accumulation of cells at sub-G1 phase at 100 uM after 72 hrs using propidium iodide stain by flow cytometry; assay type: functional; method in brief: as §1
[14] = system: DU-145; assay: Cell cycle arrest in human DU145 cells assessed as accumulation of cells at G1 phase at 5 uM after 24 hrs using propidium iodide stain by flow cytometry; assay type: functional; method in brief: as §1
[15] = system: DU-145; assay: Cell cycle arrest in human DU145 cells assessed as accumulation of cells at sub-G1 phase at 5 uM after 72 hrs using propidium iodide stain by flow cytometry; assay type: functional; method in brief: as §1
[16] = system: DU-145; assay: Cell cycle arrest in human DU145 cells assessed as accumulation of cells at G1 phase at 1 uM after 72 hrs using propidium iodide stain by flow cytometry; assay type: functional; method in brief: as §1
[17] = system: DU-145; assay: Cell cycle arrest in human DU145 cells assessed as accumulation of cells at G1 phase at 100 uM after 72 hrs using propidium iodide stain by flow cytometry; assay type: functional; method in brief: as §1
[18] = system: DU-145; assay: Increase of intracellular hydrogen peroxide and or peroxide in human DU145 cells at 50 uM after 24 hrs by DCFH-DA assay relative to control; assay type: functional
Method in brief: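 DU145 cells (1 × 10^4 per well) treated with 1, 10 or 50 µM for 6–24 h, then loaded with 10 µM DCFH-DA in serum-free medium for 30 min at 37 °C in the dark. DCF fluorescence read by spectrofluorimeter (ex 495, em 530 nm) within 15 min; five experiments.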

[19] = system: DU-145; assay: Cell cycle arrest in human DU145 cells assessed as accumulation of cells at G1 phase at 100 uM after 24 hrs using propidium iodide stain by flow cytometry; assay type: functional; method in brief: as §1
[20] = system: DU-145; assay: Induction of apoptosis in human DU145 cells assessed as change in cellular morphology after 24 hrs by Hoechst 33342 stainig; assay type: functional, cell-based
Method in brief: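 DU145 cells exposed to 1 and 100 µM for 24 h, vehicle 1% DMSO. Fixed in 3.7% paraformaldehyde, stained with Hoechst 33342 (5 µg/mL) at 37 °C for 1 h and examined by fluorescence microscopy. Cells with reduced nuclear size, chromatin condensation or nuclear fragmentation scored as apoptotic.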

[21] = system: DU-145; assay: Cell cycle arrest in human DU145 cells assessed as accumulation of cells at G2/M phase at 10 uM after 24 hrs using propidium iodide stain by flow cytometry; assay type: functional; method in brief: as §1
[22] = system: DU-145; assay: Reduction of mitochondrial membrane potential in human DU145 cells using rhodamine 123 staining by spectrophotofluorimeter; assay type: functional, cell-based
Method in brief: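 DU145 cells incubated 6, 12, 18 or 24 h with or without 10 and 100 µM, then given 10 µM rhodamine 123 in serum-free medium for 15 min at 37 °C. Collected cells read within 15 min by spectrofluorimeter (ex 495, em 520 nm); three experiments.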

[23] = system: DU-145; assay: Cytotoxicity against human DU145 cells after 72 hrs by XTT assay; assay type: functional, cell-based; conditions: DU-145, 24 h, in the assay text read “after 24 hrs” for “after 72 hrs”

CCCCCCCCCCCCCCCCCCCCCCCC/C=C(/C(=O)OC)[C@@H](O)C(C)=O [SECOTENUIFOLIDE A]
Activity [1]: 10.04% | Activity [2]: 26.4% | Activity [3]: Active | Activity [4]: 3.31% | Activity [5]: Dose-dependent effect | Activity [6]: 48.96% | EC50 [7]: < 7 µM | IC50 [7]: 6.76 µM | Activity [8]: 44.45% | Activity [9]: 33.68% | Activity [10]: Active | Activity [11]: 43.3% | Activity [12]: tde | Activity [13]: 32.57% | Activity [14]: 34.96% | Activity [15]: 14.24% | Activity [16]: 53.11% | Activity [17]: 28.57% | fold change (FC) [18]: 2.5 | Activity [19]: 35.57% | Activity [20]: Active | Activity [21]: 36.57% | Activity [22]: Active | EC50 [23]: < 7 µM | IC50 [23]: 5.2 µM
